Experimental data reported in ChEMBL document CHEMBL1157555, “Synthesis and pharmacological evaluation of novel 1,3,8- and 1,3,7,8-substituted xanthines as adenosine receptor antagonists” (Bioorg Med Chem, 2010).
pKi: −log10 of the molar value.

Assays:
Adenosine receptor A3 = molecular target: T1, Adenosine receptor A3 (Homo sapiens, UniProt P0DMS8); assay: Displacement of [3H]NECA from human recombinant adenosine A3 receptor expressed in human HeLa cells by microplate beta scintillation counter; format: cell-based
T1 sequence (P0DMS8 whole entry): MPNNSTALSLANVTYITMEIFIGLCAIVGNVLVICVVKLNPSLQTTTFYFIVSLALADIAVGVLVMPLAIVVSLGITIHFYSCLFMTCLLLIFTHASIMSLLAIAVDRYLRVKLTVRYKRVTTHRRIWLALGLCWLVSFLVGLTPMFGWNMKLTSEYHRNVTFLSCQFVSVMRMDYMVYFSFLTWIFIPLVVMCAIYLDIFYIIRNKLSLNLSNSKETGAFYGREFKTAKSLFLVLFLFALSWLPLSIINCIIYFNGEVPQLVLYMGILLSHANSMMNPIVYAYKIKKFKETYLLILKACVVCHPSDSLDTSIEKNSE
How it was run: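 HeLa-A3 cell membranes were labelled with 30 nM [3H]NECA. Non-specific binding was defined with (R)-PIA. After 180 min at 25 °C, samples were filtered and counted by beta scintillation. Ki was calculated by Cheng–Prusoff from IC50 obtained by non-linear regression. Weak or poorly soluble compounds were reported as % inhibition of specific binding at a single concentration. Mean of 3 experiments in duplicate.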

Adenosine receptor A1 = molecular target: T2, Adenosine receptor A1 (Homo sapiens, UniProt P30542); assay: Displacement of [3H]DPCPX from human recombinant adenosine A1 receptor expressed in CHO cells by microplate beta scintillation counter; format: cell-based
T2 sequence (P30542 whole entry): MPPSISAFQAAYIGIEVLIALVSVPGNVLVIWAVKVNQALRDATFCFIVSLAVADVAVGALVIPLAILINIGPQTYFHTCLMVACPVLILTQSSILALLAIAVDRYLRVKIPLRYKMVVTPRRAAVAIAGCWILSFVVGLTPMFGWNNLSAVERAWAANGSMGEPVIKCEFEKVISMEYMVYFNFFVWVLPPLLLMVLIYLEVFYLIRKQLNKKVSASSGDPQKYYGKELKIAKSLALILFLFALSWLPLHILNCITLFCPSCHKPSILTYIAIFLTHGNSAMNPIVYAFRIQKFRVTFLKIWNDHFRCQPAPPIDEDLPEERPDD
How it was run: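 Membranes from CHO cells expressing human A1 were labelled with 2 nM [3H]DPCPX. Non-specific binding was defined with (R)-PIA. Incubation ran 60 min at 25 °C, then samples were filtered and counted by beta scintillation. IC50 came from non-linear regression, and Ki from Cheng–Prusoff. Weak or poorly soluble compounds were reported as % inhibition of specific binding at a single concentration. Mean of 3 experiments, each in duplicate.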

Adenosine receptor A2b = molecular target: T3, Adenosine receptor A2b (Homo sapiens, UniProt P29275); assay: Displacement of [3H]DPCPX from human recombinant adenosine A2B receptor expressed in HEK293 cells by microplate beta scintillation counter; format: cell-based
T3 sequence (P29275 whole entry): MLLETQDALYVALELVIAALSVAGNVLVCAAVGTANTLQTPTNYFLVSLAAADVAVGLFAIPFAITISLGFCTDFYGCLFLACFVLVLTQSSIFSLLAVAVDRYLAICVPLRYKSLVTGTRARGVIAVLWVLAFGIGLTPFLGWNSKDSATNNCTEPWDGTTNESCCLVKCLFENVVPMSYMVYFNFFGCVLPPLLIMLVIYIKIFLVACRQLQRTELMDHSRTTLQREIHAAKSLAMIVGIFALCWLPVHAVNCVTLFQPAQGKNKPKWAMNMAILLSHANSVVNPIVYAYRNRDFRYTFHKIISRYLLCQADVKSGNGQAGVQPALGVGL
How it was run: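 Membranes from HEK-293 cells expressing human A2B were labelled with 35 nM [3H]DPCPX. Incubation ran 30 min at 25 °C, followed by filtration and beta scintillation counting. IC50 was fitted by non-linear regression and converted to Ki by Cheng–Prusoff. Weak or poorly soluble compounds were given as % inhibition of specific binding at a single concentration. n = 3, each in duplicate.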

Adenosine receptor A2a = Adenosine receptor A2a (Homo sapiens, UniProt P29274); assay: Displacement of [3H]ZM241385 from human recombinant adenosine A2A receptor expressed in human HeLa cells by microplate beta scintillation counter; format: cell-based
Chain of Adenosine receptor A2a (P29274 whole entry): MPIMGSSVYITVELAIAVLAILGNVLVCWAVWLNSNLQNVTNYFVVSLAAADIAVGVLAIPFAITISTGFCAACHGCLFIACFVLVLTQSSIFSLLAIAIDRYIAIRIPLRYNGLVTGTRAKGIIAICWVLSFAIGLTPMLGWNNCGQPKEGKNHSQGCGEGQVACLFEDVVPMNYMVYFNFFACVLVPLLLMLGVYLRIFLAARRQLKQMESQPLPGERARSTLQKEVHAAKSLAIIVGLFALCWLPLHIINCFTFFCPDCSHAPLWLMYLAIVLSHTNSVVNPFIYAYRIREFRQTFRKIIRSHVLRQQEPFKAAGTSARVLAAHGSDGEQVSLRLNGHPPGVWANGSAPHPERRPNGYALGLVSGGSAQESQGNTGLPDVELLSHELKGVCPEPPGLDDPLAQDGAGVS
How it was run: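 Competition used HeLa cell membranes expressing human A2A with [3H]ZM241385. Non-specific binding was set with NECA. Incubation was 30 min at 25 °C, then filtration and beta scintillation counting. IC50 from non-linear regression was converted to Ki (Cheng–Prusoff). Weak or poorly soluble compounds were reported as % inhibition of specific binding at a single concentration. Three experiments, each in duplicate.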

Homo sapiens [1] = species on record: Homo sapiens; assay: Selectivity ratio of Ki for human adenosine A2A receptor to Ki for human adenosine A2B receptor
How it was run: (§1)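 Ratios of Ki values at each human subtype to Ki at human A2B (HEK-293 membranes, [3H]DPCPX). Each Ki was derived by Cheng–Prusoff from IC50 of radioligand competition binding in membranes of transfected cells. Results are the mean of 3 experiments, each in duplicate.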

Homo sapiens [2] = species on record: Homo sapiens; assay: Selectivity ratio of Ki for human adenosine A1 receptor to Ki for human adenosine A2B receptor; how it was run: as §1
Homo sapiens [3] = species on record: Homo sapiens; assay: Selectivity ratio of Ki for human adenosine A3 receptor to Ki for human adenosine A2B receptor; how it was run: as §1

## CCn1c(=O)c2[nH]c(Cc3cccs3)nc2n(Cc2cccs2)c1=O
Adenosine receptor A3
  pKi: 6.09
Adenosine receptor A1
  pKi: 6.17
Adenosine receptor A2b
  pKi: 6.86
Adenosine receptor A2a
  pKi: 5.40
Homo sapiens [1]
  Ratio Ki: 28.9
Homo sapiens [2]
  Ratio Ki: 4.9
Homo sapiens [3]
  Ratio Ki: 5.9

## CCCn1c(=O)c2[nH]c(-c3ccccc3)nc2n(CCSCC)c1=O
Adenosine receptor A3
  pKi: 6.93
Adenosine receptor A1
  pKi: 7.03
Adenosine receptor A2b
  pKi: 6.72
Adenosine receptor A2a
  pKi: 5.84
Homo sapiens [1]
  Ratio Ki: 7.6
Homo sapiens [2]
  Ratio Ki: 0.5
Homo sapiens [3]
  Ratio Ki: 0.6
